Reference: ChEMBL document CHEMBL3232797, “Targeting Staphylococcus aureus quorum sensing with nonpeptidic small molecule inhibitors” (J Med Chem, 2014)
In brackets after ≈: the same amount, converted by molar mass. Activity calls are given as the source filed them. No cut-off for these calls is given here.

Assays:
Staphylococcus aureus [1] = test: Noncompetitive inhibition of AgrC-I in AIP-1-induced Staphylococcus aureus RN6390B at 25 to 100 uM after 55 mins by kinetic study
Method in brief: (§1)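 The reporter strain was S. aureus RN6390B (pRN6683) carrying agrP3::blaZ. It was grown overnight at 37 °C in CYGP with 5 μg/mL chloramphenicol, diluted 1/100, and grown to OD600 ≈ 0.4. Cells were exposed to AIP-1 (0.01 nM–10 μM) plus compound (0–100 μM) for 55 min at 37 °C, quenched with sodium azide, and read as β-lactamase activity by nitrocefin. Triplicates were run on ≥2 occasions, with IC50 fitted.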

[2] = Inhibition of AIP-1-induced AgrC-I activation in Staphylococcus aureus RN6390B after 55 mins by beta-lactamase reporter assay
Method in brief: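 agrP3::blaZ reporter strain RN6390B (pRN6683) grown overnight at 37 °C in CYGP with 5 μg/mL chloramphenicol, diluted 1/100, grown with shaking to OD600 ≈ 0.4. Incubated with AIP-1 (0.01 nM to 10 μM) plus compounds (0–100 μM) for 55 min at 37 °C; quenched with sodium azide; β-lactamase read with nitrocefin. Triplicate, ≥2 independent occasions; IC50 fitted.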

Staphylococcus aureus [3] = test: Antimicrobial activity against Staphylococcus aureus RN6390B assessed as growth inhibition up to 100 uM after 18 hrs by spectrophotometry; format: functional, organism-based
Method in brief: (§2)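 Staphylococci were grown at 37 °C with shaking in LB, Mueller–Hinton or CYGP broth, with or without test compound. Growth curves were followed as OD600 over 18 h.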

Staphylococcus aureus [4] = test: Inhibition of AIP-1-induced AgrC-I activation in Staphylococcus aureus RN6390B up to 100 uM after 55 mins by beta-lactamase reporter assay; method in brief: as §1
Staphylococcus aureus [5] = test: Antimicrobial activity against Staphylococcus aureus RN6390B assessed as growth inhibition after 18 hrs by spectrophotometry; format: functional
Staphylococcus aureus [6] = test: Antimicrobial activity against Staphylococcus aureus USA300 assessed as growth inhibition at 100 uM after 18 hrs by spectrophotometry; format: functional, organism-based; method in brief: as §2
[7] = Iron-chelating activity at 50 uM by Chrome Azurol S […] assay; format: physicochemical
Method in brief: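 Chrome azurol S (CAS) assay with compounds at 50 μM. Desferrioxamine (10 μM) served as positive control and MeCN as solvent control.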

Staphylococcus aureus [8] = test: Noncompetitive inhibition of AgrC-I in AIP-1-induced Staphylococcus aureus RN6390B assessed as reduction in maximum level of activation at 25 to 100 uM after 55 mins by kinetic study relative to control; method in brief: as §1
Staphylococcus aureus [9] = test: Inhibition of Staphylococcus aureus adherence to human nasal squamous epithelial cells at 10 uM after 1 hr; format: functional, organism-based; conditions: Epithelial cell
Method in brief: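 Desquamated human nasal squamous epithelial cells, untreated or compound-treated, were incubated with S. aureus. Bound bacteria were counted per 100 nasal cells, as the mean of three experiments run in duplicate.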

Staphylococcus aureus [10] = test: Antimicrobial activity against Staphylococcus aureus Newman in NMRI mouse septic arthritis model; format: functional, organism-based
Method in brief: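 Mice were given test agent at 10 mg/kg body weight or PBS (control) and then challenged with S. aureus. Arthritis frequency and arthritic index were scored over a 10 day period.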

Staphylococcus aureus [11] = test: Noncompetitive inhibition of AgrC-I in AIP-1-induced Staphylococcus aureus RN6390B at 5 to 25 uM after 55 mins by kinetic study; method in brief: as §1

inhibition (Staphylococcus aureus [4]) | SMILES | IC50 [2] | growth inhibition (GI) (Staphylococcus aureus [3]) | other results
 | CCCCCCCCCC(=O)CC(=O)N[C@H]1CCOC1=O | 22 µM |  | inhibition (Staphylococcus aureus [1]): Active
inactive | O=C(Cc1ccc([N+](=O)[O-])cc1)C1=C(O)COC1=O |  | inactive | 
 | CCCCCC/C=C\CCCC(=O)C1=C(O)COC1=O | 88 µM | inactive | 
 | CCCCC/C=C/CCC(=O)C1=C(O)COC1=O | 22 µM |  | MIC (Staphylococcus aureus [5]): 50 µM (≈ 12.6 µg/mL)
inactive | CCCCCCCCCC(=O)CC(=O)Nc1nccs1 |  | inactive | 
inactive | CCCCCCCCCC(=O)CC(=O)N[C@@H](CCO)C(=O)O |  | inactive | 
 | CCCCCCCCCCCCC/C(O)=C1/C(=O)N[C@@H](CCO)C1=O | 14 µM |  | MIC (Staphylococcus aureus [5]): 12.5 µM (≈ 4.42 µg/mL)
inactive | O=C1N[C@@H](CCO)C(=O)/C1=C(/O)Cc1ccc([N+](=O)[O-])cc1 |  | inactive | 
inactive | CCCCCCCCCC(=O)CC(N)=O |  | inactive | 
inactive | CCCCCCCCCC(=O)CC(=O)N[C@H]1CCSC1=O |  | inactive | 
inactive | O=C(CCCc1ccccc1)CC(=O)N[C@H]1CCOC1=O |  | inactive | 
 | CCCCCCCCCC/C(O)=C1/C(=O)N[C@@H](CCO)C1=O | 10 µM |  | MIC (Staphylococcus aureus [5]): 50 µM (≈ 15.6 µg/mL)
inactive | CCCCCCCCCC(=O)CC(=O)C1=C(O)COC1=O |  | inactive | 
inactive | CCCCCCCCCC(O)CC(=O)N[C@H]1CCOC1=O (stereo not given in full) |  | inactive | 
inactive | CCCCCCCCNC(=O)CC(=O)N[C@H]1CCOC1=O |  | inactive | 
 | CCCCCCCCCC(=O)CC(=O)N[C@@H]1CCOC1=O | 37 µM |  | MIC (Staphylococcus aureus [5]): 100 µM (≈ 29.7 µg/mL)
inactive | CCCCCCCCCC(=O)CC(=O)N[C@H]1CC(=O)NC1=O |  | inactive | 
inactive | CCCCCCCCCC(=O)CC(=O)N[C@H]1CCC(=O)NC1=O |  | inactive | 
inactive | CCCCCCCCCCCC(=O)N[C@H]1CCOC1=O |  | inactive | 

inhibition (Staphylococcus aureus [4]) | SMILES | IC50 [2] | growth inhibition (GI) (Staphylococcus aureus [3]) | other results
 | CCCCCCC/C(O)=C1/C(=O)N[C@@H](CCO)C1=O | 42 µM | inactive | growth inhibition (GI) (Staphylococcus aureus [6]): inactive
 | CCCCCCCCCCC/C(O)=C1/C(=O)N[C@@H](CCO)C1=O | 13 µM |  | MIC (Staphylococcus aureus [5]): 25 µM (≈ 8.14 µg/mL)
 | CCCCCCCCC/C(O)=C1/C(=O)N[C@H](CCO)C1=O | 28 µM | inactive | 
inactive | O=C1N[C@@H](CCO)C(=O)/C1=C(/O)CCCC1CCCCC1 |  | inactive | 
inactive | CCCCCCCCN(C)C(=O)CC(=O)N[C@H]1CCOC1=O |  | inactive | 
 | CCCCCCCCCC(=O)C1=C(O)COC1=O | 21 µM |  | MIC (Staphylococcus aureus [5]): 50 µM (≈ 12.7 µg/mL); Activity [7]: Not Active
inactive | CCCCCCCCOC(=O)CC(=O)N[C@H]1CCOC1=O |  | inactive | 
 | CCCCCC(=O)C1=C(O)COC1=O |  | inactive | Activity [7]: Not Active
inactive | CCCCC/C=C/CCC(=O)CC(=O)N[C@H]1CCOC1=O |  | inactive | 
 | CCCCCCCCC/C(O)=C1/C(=O)N[C@@H](C)C1=O | 20 µM |  | MIC (Staphylococcus aureus [5]): 100 µM (≈ 26.7 µg/mL)
inactive | CC(C)CCCCCCC(=O)C1=C(O)COC1=O |  | inactive | 
inactive | O=C(CCCC1CCCCC1)CC(=O)N[C@H]1CCOC1=O |  | inactive | 
 | CCCCCCCCC/C(O)=C1\C(=O)CNC1=O | 30 µM |  | MIC (Staphylococcus aureus [5]): 100 µM (≈ 25.3 µg/mL)
inactive | O=C(Cc1ccc(Br)cc1)C1=C(O)COC1=O |  | inactive | 
inactive | O=C(COc1ccc(Br)cc1)C1=C(O)COC1=O |  | inactive | 
 | CCCCCCCCCCCCCCCC(=O)C1=C(O)COC1=O | 13 µM | inactive | 
 | CCCCCCCCC/C(O)=C1/C(=O)N[C@@H](CCO)C1=O | 42 µM |  | fold change (FC) (Staphylococcus aureus [8]): 10; inhibition (Staphylococcus aureus [9]): Active; Activity (Staphylococcus aureus [10]): inactive; MIC (Staphylococcus aureus [5]): 100 µM (≈ 29.7 µg/mL); Activity [7]: Active
inactive | CCCC(=O)CC(=O)C1=C(O)COC1=O |  | inactive | 
 | CCCCCCCCCCCC(=O)C1=C(O)COC1=O | 6 µM |  | inhibition (Staphylococcus aureus [11]): Active; MIC (Staphylococcus aureus [5]): 25 µM (≈ 7.06 µg/mL); Activity [7]: Not Active

SMILES | inhibition (Staphylococcus aureus [4]) | IC50 [2] | growth inhibition (GI) (Staphylococcus aureus [3]) | other results
CCC/C(O)=C1/C(=O)N[C@@H](CCO)C1=O | inactive |  | inactive | 
CCCCCCCCCC(=O)CC(=O)O[C@H]1CCOC1=O | inactive |  | inactive | 
CCCCCCCCCC(=O)CC(=O)N[C@H]1CCNC1=O | inactive |  | inactive | 
